Calls of active or inactive are those of the source.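 How the source made its calls: active means at least 50% ABHD10 inhibition in mouse heart after 25 mg/kg, and no other enzyme inhibited 50% at any dose; inactive means the rest.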
Experiments:
[1] = in vivo ABHD10 engagement and hydrolase selectivity – gel-based competitive ABPP, fluorescence, mouse heart, in vivo study for PME-1 inhibitor project, late-stage follow-up (AID 602485); settings: C57BL/6 mice i.p., heart proteome, FP-Rh gel ABPP; anti-targets at any tested dose
How it was run: (§1)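 System: C57BL/6 mouse heart soluble proteome. Reagent: FP-Rh activity-based probe, 1 µM final. Schedule: 6 h in vivo exposure, probe labelling 30 min at 25 °C. Technique: in-gel fluorescence after SDS-PAGE. Evaluation: percent inhibition from band integrated optical density versus vehicle. Control set: vehicle-dosed mice as high control, blank gel background as low.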

[2] = molecular target: Palmitoyl-protein thioesterase ABHD10, mitochondrial (Mus musculus) (UniProt Q6PE15); experiment: as above; settings: C57BL/6 mice i.p., heart proteome, FP-Rh gel ABPP, stronger effect = higher value
Sequence of Palmitoyl-protein thioesterase ABHD10, mitochondrial (Mus musculus) (Q6PE15 whole entry, looked up): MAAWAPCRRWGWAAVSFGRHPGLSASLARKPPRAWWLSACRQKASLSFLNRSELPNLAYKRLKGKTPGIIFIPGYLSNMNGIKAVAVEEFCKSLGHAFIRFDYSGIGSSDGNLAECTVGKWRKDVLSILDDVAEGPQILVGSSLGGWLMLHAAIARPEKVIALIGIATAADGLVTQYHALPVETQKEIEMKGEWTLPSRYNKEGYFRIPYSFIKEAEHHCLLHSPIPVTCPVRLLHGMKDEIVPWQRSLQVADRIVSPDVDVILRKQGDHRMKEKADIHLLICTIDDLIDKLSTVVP
How it was run: as §1

## CC[C@@]1(c2ccc(C)cc2)C(=O)N(C(=O)OC(C)C)N1C(=O)OC(C)C
[1]
  outcome: inactive
[2]
  inhibition: 99%
[2]; inhibition at 6 mg/kg
  inhibition: 10%
[2]; inhibition at 13 mg/kg
  inhibition: 60%

— PubChem BioAssay AID602485 (The Scripps Research Institute Molecular Screening Center, 2012)
